Among the data in ChEMBL document CHEMBL1135645, “Synthesis and evaluation of analogues of 5'-([(Z)-4-amino-2-butenyl]methylamino)-5'-deoxyadenosine as inhibitors of tumor cell growth, trypanosomal growth, and HIV-1 infectivity” (J Med Chem, 2002) are IC50 and inhibition values, retold here.

Assay [1] has as its system L1210. The assay can be described thus: In vitro inhibition of AdoMetDC derived from L1210 Murine Leukemia Cells. Format: functional. The note with it: Mus musculus, read-out: ID50 (the source's name).
Assay [2] relates to L1210. The assay can be described thus: In vitro Neoplastic Activity against L1210 mucerine leukemia Cell lines. The note with it: Mus musculus. Type of assay: functional, cell-based. Summed up: (§1)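 SRB growth assay. Cell lines were grown as monolayers in RPMI-1640 with 5% FCS, 5% NuSerum IV, 20 mM HEPES and 2 mM glutamine, and seeded at 400–1200 cells/well. They attached for 15–18 h before drug. Ten concentrations over 5 logs were tested, with final DMSO ≤0.25%. Exposure was 72 h at 37 °C. Cells were TCA-fixed, stained with sulforhodamine B and read at OD 570 nm. IC50 is 50% growth inhibition.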

In assay [3] the test system is Trypanosoma brucei brucei. The assay can be described thus: In vitro antitrypanosomal activity against Trypanosomal 110 (EATRO)strain. Format: functional, organism-based.
For assay [4], the system named is Trypanosoma brucei rhodesiense. The assay can be described thus: In vitro antitrypanosomal activity against Trypanosomal 243 As 10e-3 (KETRI)strain. Format: functional, organism-based.
The test system of assay [5] is Trypanosoma brucei rhodesiense. Description: In vitro antitrypanosomal activity against Trypanosomal 243 (KETRI)strain. Type of assay: functional, organism-based.
For assay [6], the system named is Trypanosoma brucei rhodesiense. Description: In vitro antitrypanosomal activity against Trypanosomal 269 (KETRI)strain. Format: functional, organism-based.
The test system of assay [7] is A121. Description: In vitro anti Neoplastic Activity against Human ovarian carcinoma A121 Cell lines. Type of assay: functional, cell-based. The procedure, abridged: as §1
The test system of assay [8] is MCF7. The assay can be described thus: In vitro anti Neoplastic Activity against Human Breast adenocarcinoma MCF-7 Cell lines. Type of assay: functional, cell-based. Summed up: as §1
The test system of assay [9] is Trypanosoma brucei brucei. Description: In vitro anti trypanosomal activity against Trypanosomal 110 (EATRO)strain. Format: functional, organism-based.
The subject of assay [10] is Trypanosoma brucei rhodesiense. The assay can be described thus: In vitro anti trypanosomal activity against Trypanosomal 243 (KETRI)strain. Type of assay: functional, organism-based.
Assay [11] has as its system Trypanosoma brucei rhodesiense. The assay can be described thus: In vitro anti trypanosomal activity against Trypanosomal 243 As 10e-3 (KETRI)strain. Type of assay: functional, organism-based.
Assay [12] has as its system HT-29. Description: In vitro anti Neoplastic Activity in Human Colon adenocarcinoma HT-29 Cell lines. Type of assay: functional, cell-based. Summed up:
as §1

Assay [13] deals with MCF7. Description: In vitro anti Neoplastic Activity against Adriamycin resistant Human Breast adenocarcinoma MCF7-Adr Cell lines. Type of assay: functional, cell-based. Summed up: as §1
Assay [14] relates to Trypanosoma brucei rhodesiense. The assay can be described thus: In vitro anti trypanosomal activity against Trypanosomal 269 (KETRI)strain. Format: functional, organism-based.
Assay [15] has as its system A549. The assay can be described thus: In vitro anti Neoplastic Activity against Human non small cell lung carcinoma A549 Cell lines. Format: functional, cell-based. The procedure, abridged: as §1
For assay [16], the system named is L1210. Description: In Vitro inhibition of L1210 Murine Leukemia Cells by the compound at a dose of 100 uM. Format: functional. The note with it: Mus musculus.
For assay [17], the system named is L1210. Description: In vitro Anti Neoplastic Activity against L1210 murine leukemia Cell lines. Type of assay: functional, cell-based. The note with it: Mus musculus. The procedure, abridged:
as §1

Assay [18] relates to Trypanosoma brucei rhodesiense. The assay can be described thus: In Vitro inhibition of Trypanosomal 243 (KETRI)strain by the compound at a dose of 100 uM. Type of assay: functional.
Assay [19] has as its system A121. The assay can be described thus: In vitro Anti Neoplastic Activity against Human ovarian carcinoma A121 Cell lines. Format: functional, cell-based. The procedure, abridged: as §1
The subject of assay [20] is MCF7. The assay can be described thus: In vitro Anti Neoplastic Activity against Adriamycin resistant Human Breast adenocarcinoma MCF7-Adr Cell lines. Type of assay: functional, cell-based. Summed up:
as §1

The test system of assay [21] is HT-29. The assay can be described thus: In vitro Anti Neoplastic Activity in Human Colon adenocarcinoma HT-29 Cell lines. Format: functional, cell-based. The procedure, abridged:
as §1

Assay [22] has as its system A549. Description: In vitro Anti Neoplastic Activity against Human non small cell lung carcinoma A549 Cell lines. Type of assay: functional, cell-based. Summed up: as §1
In assay [23] the test system is MCF7. The assay can be described thus: In vitro Anti Neoplastic Activity against Human Breast adenocarcinoma MCF-7 Cell lines. Format: functional, cell-based. Summed up:
as §1

Each structure is given as a SMILES string. Bounds are passed on as bounds.

`CN(C/C=C\CN)CC1OC(n2cnc3c(N)ncnc32)CC1O` (stereo not drawn): the IC50 was 20 µM with L1210 [1]; 500 µM with L1210 [2]; 4.2 µM in assay [3]; 30 µM in assay [4]; 2.9 µM in assay [5]; 74 µM in assay [6].

Consider `CN(C/C=C\CN)CCOCn1cnc2c(N)nc(N)nc21`, for which the IC50 in the assay on L1210 [1] was over 100 µM; in the assay with A121 [7], over 100 µM; in the assay with MCF7 [8] it was over 100 µM; in assay [9], 10 µM; in assay [10], 6.6 µM; in assay [11], 0.96 µM. The IC50 is over 100 µM with HT-29 [12], over 100 µM in the assay with MCF7 [13], 11 µM in assay [14] and over 100 µM in the assay with A549 [15].

Consider `CN(Cc1ccccc1CN)C[C@H]1OC(n2cnc3c(N)ncnc32)[C@H](O)[C@@H]1O` (stereo partly drawn), for which the inhibition at 100 µM was determined as 41% with L1210 [16] and 42% in assay [18]. The IC50 in [9] is 14 µM; in the assay on L1210 [17], over 600 µM.

Turning to `CN(C/C=C\CN)C[C@H]1O[C@@H](n2cnc3c(N)nc(N)nc32)[C@H](O)[C@@H]1O`, the IC50 in assay [9] was 4.5 µM; in assay [10] it was 3.8 µM; in assay [11], 2 µM; in [14] it was 19 µM.

As for `CC(=O)OCC(CN(C)C/C=C\CN)OC(COC(C)=O)n1cnc2c(N)ncnc21` (stereo not drawn), the IC50 with A121 [19] was over 100 µM; with MCF7 [20], over 100 µM; in the assay with HT-29 [21], over 100 µM; in [9], 1.8 µM; in assay [10], 4.6 µM; with A549 [22], over 100 µM. The IC50 was over 100 µM in the assay on MCF7 [23], 2.9 µM in assay [11] and 3.8 µM in assay [14].

One may read the inhibition as the drop in the measured response relative to a control, in per cent. A high value points to a strong effect.
